Assay outcomes deposited in PubChem by Johns Hopkins Ion Channel Center.
RGS4 pot = RGS4 potentiators or activators, primary screen, cell-based, HEK293 M3R inducible RGS4, calcium flux; carbachol calcium flux Fluo4; active compounds read low; B-score at 10 µM; AID 463111, 2010; 310,000 tested, 0.92% active;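 active means B-score of the integrated calcium signal more than 4 SD below the library mean, with starting fluorescence not abnormally high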;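 further: negative B-score means reduced calcium response which marks RGS4 activation or potentiation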
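test system = M3R-expressing HEK293 line, RGS4 induced by doxycycline | probe or stimulus = carbachol at ECmax as muscarinic agonist stimulus | timing = dye loading 30 min 37 °C, buffer rest 30 min RT | signal = calcium dye Fluo4 fluorescence | evaluation = B score from integrated fluorescence ratio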
MrgX1 PAM = positive allosteric modulators of MrgX1, primary screen, HEK293 cells, Fluo-4 calcium flux; Mas-related G-protein coupled receptor member X1 (Homo sapiens), Q96LB2; FDSS; active compounds read high; B-score at 10 µM; 310,000 tested, 0.63% active; AID 588675, 2011;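 active means plate-corrected calcium response at least 3 library SD above typical, normal starting fluorescence, not activating the receptor alone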;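 further: compound read alongside a low EC10 to EC30 dose of BAM8-22 agonist; peak minus trough fluorescence over baseline measured at the second addition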
Target sequence (Q96LB2 whole entry, looked up): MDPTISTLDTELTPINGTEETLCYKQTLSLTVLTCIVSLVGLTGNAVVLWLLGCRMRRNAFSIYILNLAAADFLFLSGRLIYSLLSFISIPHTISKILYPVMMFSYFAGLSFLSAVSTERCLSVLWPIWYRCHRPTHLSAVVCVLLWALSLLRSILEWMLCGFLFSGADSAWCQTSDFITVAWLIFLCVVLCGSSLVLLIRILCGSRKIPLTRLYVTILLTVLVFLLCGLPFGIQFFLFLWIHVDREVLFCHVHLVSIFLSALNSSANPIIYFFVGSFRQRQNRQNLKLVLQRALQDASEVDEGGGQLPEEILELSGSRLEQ
MrgX1 ag = agonists of human MrgX1 receptor, primary screen, HEK293 cells, Fluo-4 calcium flux; 310,000 tested, 0.44% active; Fluo-4 calcium fluorescence, agonist mode; active compounds read high; B-score at 10 µM; Mas-related G-protein coupled receptor member X1 (Homo sapiens), Q96LB2;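 active means calcium response B-score plate-corrected fluorescence ratio at least 3 library SD, with starting fluorescence B-score inside 5 SD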
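Material – MrgX1-expressing HEK293 cells · Input – 15,000 cells seeded per well · Dosing – compound as first of three additions · Times – overnight seeding, then 1 h dark dye loading · Measured by – kinetic Fluo-4 NW fluorescence of intracellular calcium · Read-out – B-scored fluorescence response ratio · Benchmarks – positive and negative control wells on each plate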
MrgX1 antagonist = antagonists of human MrgX1 receptor, primary screen, HEK293 cells, Fluo-4 calcium flux | Mas-related G-protein coupled receptor member X1 (Homo sapiens), Q96LB2 | BAM8-22 antagonism; active compounds read low | B-score at 10 µM | 310,000 tested, 1.3% active | AID 588676, 2011;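 active means calcium-response B-score plate-corrected more than 3 library SD below zero, starting fluorescence within 5 deviations, no agonist response on first addition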;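 further: peak minus trough fluorescence over baseline after final BAM8-22 challenge near maximal dose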
RGS4 block = RGS4 inhibitors, primary screen, cell-based, HEK293 M3R inducible RGS4, calcium flux. Regulator of G-protein signaling 4 (Homo sapiens), P49798. Fluo-4 calcium flux; active compounds read high; triggered by carbachol at its EC20. B-score at 10 µM. 310,000 tested, 0.45% active. AID 463165, 2010;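 active means B-score, a plate-corrected calcium signal, over three deviations above library mean, with baseline fluorescence within five deviations of library mean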;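 further: RGS4 expression induced by doxycycline in cells with stable M3 receptor; B-score is computed from the integrated fluorescence ratio over baseline after carbachol; higher B-score means a larger calcium signal and so more RGS4 inhibition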
Target sequence (P49798 whole entry, looked up): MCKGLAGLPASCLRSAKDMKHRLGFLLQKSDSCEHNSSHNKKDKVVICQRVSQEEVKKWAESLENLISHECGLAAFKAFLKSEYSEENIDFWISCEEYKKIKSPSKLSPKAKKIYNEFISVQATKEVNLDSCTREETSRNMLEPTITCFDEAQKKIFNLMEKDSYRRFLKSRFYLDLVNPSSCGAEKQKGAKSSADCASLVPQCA
MrgX1 antag conf = MrgX1 receptor antagonists, duplicate retest, confirmation, HEK293 cells, Fluo-4 calcium flux | shares compounds with MrgX1 antagonist | remaining BAM8-22 calcium response % of control (active compounds read low), % at 10 µM | 2,300 tested, 19% active | BAM8-22 calcium flux; active compounds read low;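 active means remaining agonist calcium response no higher than 100% minus 3 SD of agonist-only control wells, with starting fluorescence near control levels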;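 further: agonist BAM8-22 given at a near maximal EC90 to ECmax level; peak minus minimum fluorescence divided by baseline after agonist addition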
HEK293 Ca flux = nonspecific calcium signal in parental HEK293, confirmation, counter-screen for MrgX1 antagonist project, parental HEK293 cells, Fluo-4 calcium flux | shares compounds with MrgX1 antagonist | Fluo-4 calcium fluorescence, FDSS | fluorescence ratio F(max-min)/F0 at 10 µM | 4,000 tested, 2% active;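 active means duplicate-averaged calcium fluorescence ratio at least three times the standard deviation of buffer wells, a nonspecific response in parental cells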
HEK293 Ca counter = calcium response in parental HEK293 cells, primary screen, counter-screen for MrgX1 allosteric activator project, cell-based, Fluo-4 calcium flux, duplicate. shares compounds with MrgX1 antagonist. Fluo-4 fluorescence ratio; active compounds read high. fluorescence ratio F(max-min)/F0 at 10 µM. 4,000 tested, 0.4% active. AID 624114, 2012;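 active means calcium fluorescence ratio, averaged over duplicates, at least 3 SD of the buffer-well ratio, meaning a nonspecific response in receptor-free cells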;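 further: untransfected parental HEK293 lacking MrgX1 used as counterscreen for MrgX1 allosteric activators; fluorescence change taken during the second addition on a kinetic imager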
HEK293 Ca cntr2 = calcium response in parental HEK293 cells, primary screen, counter-screen for MrgX1 agonist project, cell-based, Fluo-4 calcium flux, duplicate, agonist mode. shares compounds with MrgX1 antagonist. Fluo-4 calcium fluorescence (FDSS); active compounds read high. fluorescence ratio F(max-min)/F0 at 10 µM. 4,000 tested, 8.7% active. AID 624115, 2012;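 active means calcium fluorescence ratio at least three times the spread of buffer wells, meaning a non-specific response in parental cells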
A number is an active result. Hits are enriched below; roughly 3.5% of the tested compounds scored in any of these assays.

Cc1cc(C)n(-c2nnc(C)n2N)n1 was read as RGS4 pot inactive, MrgX1 PAM inactive, MrgX1 ag inactive, MrgX1 antagonist -5.9, RGS4 block inactive, MrgX1 antag conf 85%, HEK293 Ca flux inactive, HEK293 Ca counter inactive and HEK293 Ca cntr2 inactive.
C/C(=N/NC(=O)c1nnn(-c2nonc2N)c1COc1ccccc1)c1ccccc1 was read as RGS4 pot inactive, MrgX1 PAM inactive, MrgX1 ag inactive, MrgX1 antagonist inactive and RGS4 block inactive.
Screening COc1ccc(CCNC(=O)C2CC(c3cc(C(F)(F)F)cc(C(F)(F)F)c3)=NO2)cc1 (stereo not given) returned RGS4 pot inactive, MrgX1 PAM inactive, MrgX1 ag inactive, MrgX1 antagonist inactive and RGS4 block inactive.
O=C(Nc1ccc(CN2CCOCC2)cc1)c1cc2ccccn2n1 was read as RGS4 pot inactive, MrgX1 PAM inactive, MrgX1 ag inactive, MrgX1 antagonist -4.9, RGS4 block inactive, MrgX1 antag conf inactive, HEK293 Ca flux inactive, HEK293 Ca counter inactive and HEK293 Ca cntr2 inactive.
For Cc1ccc(NC(=O)CC2C(=O)NC3CCCCC3N2C(=O)c2ccc(F)cc2)cc1C (stereo not given) the results were RGS4 pot inactive, MrgX1 PAM inactive, MrgX1 ag inactive, MrgX1 antagonist inactive and RGS4 block inactive.
For O=C(NCc1n[nH]c(=S)n1-c1ccc(Br)cc1)c1ccc(S(=O)(=O)N2CCOCC2)cc1 the results were RGS4 pot inactive, MrgX1 PAM inactive, MrgX1 ag inactive, MrgX1 antagonist inactive and RGS4 block inactive.
For CC(C)c1cc2c(c(O)c1O)[C@@]13CCCC(C)(C)C1CC2OC3=O (stereo not given in full) the results were RGS4 pot inactive, MrgX1 PAM inactive, MrgX1 ag inactive, MrgX1 antagonist -4.53, RGS4 block inactive, MrgX1 antag conf 76.2%, HEK293 Ca flux inactive, HEK293 Ca counter inactive and HEK293 Ca cntr2 inactive.
For CC(C)Cn1c(N)c(C(=O)COC(=O)[C@@H]2CCCN2C(=O)c2cccs2)c(=O)n(C)c1=O the results were RGS4 pot inactive, MrgX1 PAM inactive, MrgX1 ag inactive, MrgX1 antagonist inactive and RGS4 block inactive.
Screening CC(C(=O)O)N(C(=O)c1ccccc1)c1ccc(F)cc1 (stereo not given) returned RGS4 pot inactive, MrgX1 PAM inactive, MrgX1 ag inactive, MrgX1 antagonist -5.5, RGS4 block inactive, MrgX1 antag conf 81%, HEK293 Ca flux inactive, HEK293 Ca counter inactive and HEK293 Ca cntr2 inactive.
`Cc1cc(C)n2nc(SCC(=O)NC3CCCCC3)nc2n1` gave RGS4 pot inactive, MrgX1 PAM inactive, MrgX1 ag inactive, MrgX1 antagonist inactive and RGS4 block inactive.
`Cc1cccc(C(=O)Nc2ccc(S(=O)(=O)N3CCOCC3)cc2C)c1` gave RGS4 pot inactive, MrgX1 PAM inactive, MrgX1 ag inactive, MrgX1 antagonist inactive and RGS4 block inactive.
Screening COc1ccc(-c2csc(NC(=O)c3nc(-c4ccccc4)oc3C)n2)cc1 returned RGS4 pot inactive, MrgX1 PAM inactive, MrgX1 ag inactive, MrgX1 antagonist inactive and RGS4 block inactive.
For CC(C)CN(C(=O)c1ccco1)C1CCS(=O)(=O)C1 (stereo not given) the results were RGS4 pot inactive, MrgX1 PAM inactive, MrgX1 ag inactive, MrgX1 antagonist -4.9, RGS4 block inactive, MrgX1 antag conf inactive, HEK293 Ca flux inactive, HEK293 Ca counter inactive and HEK293 Ca cntr2 inactive.
For Cc1cccc(NC(=O)c2ccc(C(=O)c3ccccc3)cc2)n1 the results were RGS4 pot inactive, MrgX1 PAM inactive, MrgX1 ag inactive, MrgX1 antagonist -4.9, RGS4 block inactive, MrgX1 antag conf 77%, HEK293 Ca flux inactive, HEK293 Ca counter inactive and HEK293 Ca cntr2 inactive.
CC1CCCC(C)N1C(=O)CSCc1ccc(Cl)cc1 (stereo not given) was read as RGS4 pot inactive, MrgX1 PAM inactive, MrgX1 ag inactive, MrgX1 antagonist -4.7, RGS4 block inactive, MrgX1 antag conf inactive, HEK293 Ca flux inactive, HEK293 Ca counter inactive and HEK293 Ca cntr2 inactive.
Screening COC(=O)C1=C(N)Oc2cc(C)n(Cc3cccnc3)c(=O)c2C1c1cc(OC)ccc1OC (stereo not given) returned RGS4 pot inactive, MrgX1 PAM inactive, MrgX1 ag inactive, MrgX1 antagonist inactive and RGS4 block inactive.
For Cc1ccc(C(=O)C2CCN(CC(=O)Nc3nc(C)cs3)CC2)cc1 the results were RGS4 pot inactive, MrgX1 PAM inactive, MrgX1 ag inactive, MrgX1 antagonist inactive and RGS4 block inactive.
Screening CNCCCOc1cccc(OC(C)C)c1 returned RGS4 pot inactive, MrgX1 PAM inactive, MrgX1 ag inactive, MrgX1 antagonist -7.3, RGS4 block inactive, MrgX1 antag conf inactive, HEK293 Ca flux inactive, HEK293 Ca counter inactive and HEK293 Ca cntr2 inactive.
CCN(CC)C(=O)N1CCC(NC(=O)c2ccccc2)CC1 was read as RGS4 pot inactive, MrgX1 PAM inactive, MrgX1 ag inactive, MrgX1 antagonist -7.5, RGS4 block inactive, MrgX1 antag conf inactive, HEK293 Ca flux inactive, HEK293 Ca counter inactive and HEK293 Ca cntr2 inactive.
For COc1ccc(C(=O)Oc2ccc3c(C)cc(=O)oc3c2C(C)=O)cc1 the results were RGS4 pot inactive, MrgX1 PAM inactive, MrgX1 ag inactive, MrgX1 antagonist -4.6, RGS4 block inactive, MrgX1 antag conf inactive, HEK293 Ca flux inactive, HEK293 Ca counter inactive and HEK293 Ca cntr2 inactive.
`CC(C)C(NS(=O)(=O)c1cccs1)C(=O)NCc1ccc2c(c1)OCO2` (stereo not given) gave RGS4 pot inactive, MrgX1 PAM inactive, MrgX1 ag inactive, MrgX1 antagonist -4.6, RGS4 block inactive, MrgX1 antag conf inactive, HEK293 Ca flux inactive, HEK293 Ca counter inactive and HEK293 Ca cntr2 inactive.
Cc1nn(C)cc1S(=O)(=O)N1CCN(c2ccccc2)CC1 was read as RGS4 pot inactive, MrgX1 PAM inactive, MrgX1 ag inactive, MrgX1 antagonist inactive and RGS4 block inactive.
